Laboratory results taken from ChEMBL document CHEMBL1153726, “Synthesis and anticancer activity of sclerophytin-inspired hydroisobenzofurans” (Bioorg Med Chem Lett, 2009).

How the values were obtained:
Assay type in all cases: functional
NCI-H460 = test: Growth inhibition of human NCI-H460 cells at 1 nM after 96 hrs by MTT assay; set-up: scale not given: the % may be the effect or the level left
CCRF-CEM = test: Growth inhibition of human CCRF-CEM cells at 10 uM after 96 hrs by MTT assay; set-up: scale not given: the % may be the effect or the level left
HCC 2998 = test: Growth inhibition of human HCC2998 cells at 1 uM after 96 hrs by MTT assay; set-up: scale not given: the % may be the effect or the level left
BT-549 = test: Growth inhibition of human BT549 cells after 96 hrs by MTT assay; settings: BT-549, 96 h
HCT-116 [1] = test: Growth inhibition of human HCT116 cells after 96 hrs by MTT assay; settings: HCT-116, 96 h
Summary of the method: (§1)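 Run in the NCI 60 human tumour cell line panel as a five-dose assay. GI50 and LC50 were reported for each cell line.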

MDA-MB-435 [2] = test: Growth inhibition of human MDA-MB-435 cells at 1 uM after 96 hrs by MTT assay; set-up: scale not given: the % may be the effect or the level left
SR = test: Growth inhibition of human SR cells at 10 uM after 96 hrs by MTT assay; set-up: scale not given: the % may be the effect or the level left
HOP-62 = test: Growth inhibition of human HOP62 cells at 10 uM after 96 hrs by MTT assay; set-up: scale not given: the % may be the effect or the level left
UACC-62 = test: Growth inhibition of human UACC62 cells at 10 uM after 96 hrs by MTT assay; set-up: scale not given: the % may be the effect or the level left
MOLT-4 = test: Growth inhibition of human MOLT4 cells at 1 nM after 96 hrs by MTT assay; set-up: scale not given: the % may be the effect or the level left
T47D = test: Growth inhibition of human T47D cells after 96 hrs by MTT assay
Summary of the method: (§2)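 Tested in the NCI 60-cell-line panel in five-dose format; GI50 and LC50 values reported for each cell line.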

MDA-MB-231 = test: Growth inhibition of human MDA-MB-231 cells at 1 nM after 96 hrs by MTT assay; set-up: scale not given: the % may be the effect or the level left
UACC-257 [3] = test: Growth inhibition of human UACC257 cells after 96 hrs by MTT assay; settings: UACC-257, 96 h; summary of the method: as §2
HT-29 [4] = test: Growth inhibition of human HT-29 cells after 96 hrs by MTT assay; settings: HT-29, 96 h; summary of the method: as §1
KM12 = test: Growth inhibition of human KM12 cells at 10 nM after 96 hrs by MTT assay; set-up: scale not given: the % may be the effect or the level left
MDA-MB-435 [5] = test: Growth inhibition of human MDA-MB-435 cells at 10 nM after 96 hrs by MTT assay; set-up: scale not given: the % may be the effect or the level left
[6] = Growth inhibition of human Hs 578T cells at 1 uM after 96 hrs by MTT assay; set-up: scale not given: the % may be the effect or the level left
HT-29 [7] = test: Growth inhibition of human HT-29 cells at 100 nM after 96 hrs by MTT assay; set-up: scale not given: the % may be the effect or the level left
HCT-116 [8] = test: Growth inhibition of human HCT116 cells at 100 nM after 96 hrs by MTT assay; set-up: scale not given: the % may be the effect or the level left
SK-OV-3 = test: Growth inhibition of human SKOV3 cells after 96 hrs by MTT assay; settings: SK-OV-3, 96 h; summary of the method: as §2
UO-31 [9] = test: Growth inhibition of human UO31 cells at 1 uM after 96 hrs by MTT assay; set-up: scale not given: the % may be the effect or the level left
SNB-75 = test: Growth inhibition of human SNB75 cells after 96 hrs by MTT assay; settings: SNB-75, 96 h; summary of the method: as §2
M14 = test: Growth inhibition of human M14 cells at 10 nM after 96 hrs by MTT assay; set-up: scale not given: the % may be the effect or the level left
OVCAR-5 = test: Growth inhibition of human OVCAR5 cells at 100 nM after 96 hrs by MTT assay; set-up: scale not given: the % may be the effect or the level left
PC-3 = test: Growth inhibition of human PC3 cells at 100 nM after 96 hrs by MTT assay; set-up: scale not given: the % may be the effect or the level left
NCI-H23 = test: Growth inhibition of human NCI-H23 cells at 1 uM after 96 hrs by MTT assay; set-up: scale not given: the % may be the effect or the level left
DU-145 = test: Growth inhibition of human DU145 cells at 1 uM after 96 hrs by MTT assay; set-up: scale not given: the % may be the effect or the level left
UO-31 [10] = test: Growth inhibition of human UO31 cells at 10 nM after 96 hrs by MTT assay; set-up: scale not given: the % may be the effect or the level left
[11] = Growth inhibition of human Hs 578T cells at 10 uM after 96 hrs by MTT assay; set-up: scale not given: the % may be the effect or the level left
UACC-257 [12] = test: Growth inhibition of human UACC257 cells at 1 nM after 96 hrs by MTT assay; set-up: scale not given: the % may be the effect or the level left
NCI-H226 = test: Growth inhibition of human NCI-H226 cells at 10 uM after 96 hrs by MTT assay; set-up: scale not given: the % may be the effect or the level left
K562 = test: Growth inhibition of human K562 cells at 100 nM after 96 hrs by MTT assay; set-up: scale not given: the % may be the effect or the level left
SNB-19 = test: Growth inhibition of human SNB19 cells at 1 nM after 96 hrs by MTT assay; set-up: scale not given: the % may be the effect or the level left
SK-MEL-28 [13] = test: Growth inhibition of human SK-MEL-28 cells at 1 nM after 96 hrs by MTT assay; set-up: scale not given: the % may be the effect or the level left
OVCAR-8 = test: Growth inhibition of human OVCAR8 cells at 1 nM after 96 hrs by MTT assay; set-up: scale not given: the % may be the effect or the level left
NCI/ADR-RES = test: Growth inhibition of human NCI/ADR-RES cells at 1 uM after 96 hrs by MTT assay; set-up: scale not given: the % may be the effect or the level left
SK-MEL-28 [14] = test: Growth inhibition of human SK-MEL-28 cells at 1 uM after 96 hrs by MTT assay; set-up: scale not given: the % may be the effect or the level left
RXF 393 = test: Growth inhibition of human RXF393 cells at 100 nM after 96 hrs by MTT assay; set-up: scale not given: the % may be the effect or the level left
A498 = test: Growth inhibition of human A498 cells after 96 hrs by MTT assay; settings: A498, 96 h
[15] = read-out: LC50 (the source's name)
[16] = read-out: Log10GI50 (converted)
[17] = read-out: Log10LC50 (converted)

With `C=C(C)[C@H]1CC=C(C)C2=CO[C@@H](c3ccccc3F)[C@@H]21` the Activity (NCI-H460) was 97%, the Activity (CCRF-CEM) was 68.96% and the Activity (HCC 2998) was 39%. It also gave a GI50 (BT-549; read-out: GI50) of 1.72 µM, a CC50 (BT-549; [15]) of 34 µM and a GI50 (BT-549; [16]) of 1.7 µM. For the same compound, the CC50 (BT-549; [17]) was 33.9 µM, the TGI (BT-549; read-out: Log10TGI (converted)) was 8.32 µM and the TGI (BT-549; read-out: TGI) was 8.37 µM. For the same compound, the GI50 (HCT-116 [1]; read-out: GI50) was 3 µM, the CC50 (HCT-116 [1]; [15]) was 36.9 µM and the GI50 (HCT-116 [1]; [16]) was 3.02 µM. It also gave a CC50 (HCT-116 [1]; [17]) of 37.2 µM, a TGI (HCT-116 [1]; read-out: Log10TGI (converted)) of 13.5 µM and a TGI (HCT-116 [1]; read-out: TGI) of 13.6 µM. It also gave an Activity (MDA-MB-435 [2]) of 4%, an Activity (SR) of 62.58% and an Activity (HOP-62) of 108.33%. For the same compound, the Activity (UACC-62) was 54.63%, the Activity (MOLT-4) was 106% and the GI50 (T47D; read-out: GI50) was 2.24 µM. It also gave a CC50 (T47D; [15]) of over 100 µM, a GI50 (T47D; [16]) of 2.24 µM and a CC50 (T47D; [17]) of over 100 µM. For the same compound, the TGI (T47D; read-out: Log10TGI (converted)) was 11 µM, the TGI (T47D; read-out: TGI) was 11.1 µM and the Activity (MDA-MB-231) was 101%. For the same compound, the GI50 (UACC-257 [3]; read-out: GI50) was 6.71 µM, the CC50 (UACC-257 [3]; [15]) was 50.9 µM and the GI50 (UACC-257 [3]; [16]) was 6.76 µM. For the same compound, the CC50 (UACC-257 [3]; [17]) was 51.3 µM, the TGI (UACC-257 [3]; read-out: Log10TGI (converted)) was 21.4 µM and the TGI (UACC-257 [3]; read-out: TGI) was 21.3 µM. It also gave a GI50 (HT-29 [4]; read-out: GI50) of 3.41 µM, an LC50 (50% lethal concentration) (HT-29 [4]; read-out: LC50) of 43.2 µM and a GI50 (HT-29 [4]; [16]) of 3.39 µM. The LC50 (50% lethal concentration) (HT-29 [4]; [17]) was 43.7 µM, the TGI (HT-29 [4]; read-out: Log10TGI (converted)) was 15.5 µM and the TGI (HT-29 [4]; read-out: TGI) was 15.6 µM. The Activity (KM12) was 93%, the Activity (MDA-MB-435 [5]) was 83% and the Activity [6] was 28%. For the same compound, the Activity (HT-29 [7]) was 82%, the Activity (HCT-116 [8]) was 82% and the GI50 (SK-OV-3; read-out: GI50) was 12.3 µM. The CC50 (SK-OV-3; [15]) was over 100 µM, the GI50 (SK-OV-3; [16]) was 12.3 µM and the CC50 (SK-OV-3; [17]) was over 100 µM. For the same compound, the TGI (SK-OV-3; read-out: Log10TGI (converted)) was 38.9 µM, the TGI (SK-OV-3; read-out: TGI) was 39.3 µM and the Activity (UO-31 [9]) was 42%. For the same compound, the GI50 (SNB-75; read-out: GI50) was 4.94 µM, the LC50 (SNB-75; read-out: LC50) was 56.9 µM and the GI50 (SNB-75; [16]) was 4.9 µM. The LC50 (SNB-75; [17]) was 57.5 µM, the TGI (SNB-75; read-out: Log10TGI (converted)) was 20.4 µM and the TGI (SNB-75; read-out: TGI) was 20.5 µM. It also gave an Activity (M14) of 89%, an Activity (OVCAR-5) of 100% and an Activity (PC-3) of 70%. It also gave an Activity (NCI-H23) of 34%, an Activity (DU-145) of 37% and an Activity (UO-31 [10]) of 83%. It also gave an Activity [11] of 95.86%, an Activity (UACC-257 [12]) of 91% and an Activity (NCI-H226) of 98.1%. The Activity (K562) was 68%, the Activity (SNB-19) was 94% and the Activity (SK-MEL-28 [13]) was 98%. The Activity (OVCAR-8) was 99%, the Activity (NCI/ADR-RES) was 26% and the Activity (SK-MEL-28 [14]) was 53%. For the same compound, the Activity (RXF 393) was 84%, the GI50 (A498; read-out: GI50) was 2.34 µM and the CC50 (A498; [15]) was 26.5 µM. For the same compound, the GI50 (A498; [16]) was 2.34 µM, the CC50 (A498; [17]) was 26.3 µM and the TGI (A498; read-out: Log10TGI (converted)) was 7.08 µM. The TGI (A498; read-out: TGI) was 7.07 µM.
